The values that follow come from ChEMBL document CHEMBL1153035, “Desmethoxymajusculamide C, a cyanobacterial depsipeptide with potent cytotoxicity in both cyclic and ring-opened forms” (J Nat Prod, 2009).

Calls of active or inactive are those of the source. The calls are words filed in the database; no cut-off is given here. Starred links: 1 amine or outer side, 2 acyl side, 3 side chain; linkers in the order of their positions; H or OH if unused. Non-standard residues stand in square brackets, D forms with d. Residues, ends and D or L forms follow the SMILES beside them. *: point of attachment. X1 = CC[C@H](C)[C@H](OC(=O)[C@@H](C)[C@@H](CC)N[*:1])C(=O)[*:2]; Pentanoyl(2S-OH,3S-Me) = CC[C@H](C)[C@H](O)C(=O)*; X2 = C[C@H](N[*:1])C(=O)C(C)(C)C(=O)[*:2]; NMeF = CN[C@@H](Cc1ccccc1)C(=O)O; NMeI = CC[C@H](C)[C@H](NC)C(=O)O; X3 = CC[C@@H](N*)[C@H](C)C(=O)O; NMeV = CN[C@H](C(=O)O)C(C)C

For one series, the system named is NCI-H460. In words: Cytotoxicity against human H460 cells after 24 hrs. It counts as functional, cell-based. To be noted: NCI-H460, 24 h.
In series [1] the test system is MDA-MB-435. In words: Cytotoxicity against human MDA-MB-435 cells after 24 hrs. The series is classed as functional, cell-based. To be noted: MDA-MB-435, 24 h.
Series [2] is described as follows: Cytotoxicity against mouse Neuro2a cells after 24 hrs. To be noted: N2a. The series is classed as functional, cell-based.
The test system of series [3] is HCT-116. Description: Selectivity ratio, IC50 for human H460 cells to IC50 for human HCT116 cells. It counts as functional.
For series [4], the system named is MDA-MB-435. Description: Selectivity ratio, IC50 for human MDA-MB-435 cells to IC50 for human HCT116 cells. It counts as functional.
Series [5] can be described thus: Selectivity ratio, IC50 for […] cells to IC50 for human HCT116 cells. It counts as functional.
Another series concerns A10. Description: Effect on actin cytoskeleton in rat A10 cells assessed as loss of F-actin filament at 52 nM by TRITC-phalloidin staining. The series is classed as functional, cell-based. Put shortly: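 A-10 cells on glass coverslips in BME + 10% fetal calf serum, exposed 24 h, then fixed with 3% paraformaldehyde, permeabilized with 0.2% Triton X-100, and reduced with NaBH4. Stained 45 min with 100 nM TRITC-phalloidin plus DAPI. F-actin examined by fluorescence microscopy against vehicle-treated control.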

Series [6] deals with HCT-116. In words: Cytotoxicity against human HCT116 cells after 120 hrs. As to conditions: HCT-116, 120 h.
Series [7] has as its system HCT-116. Description: Cytotoxicity against human HCT116 cells assessed as clonogenic concentration required for 10% surviving fraction after 2 hrs. The series is classed as functional. Put shortly: (§1)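 HCT-116 cells seeded at 200 or 20,000 per 60 mm dish in RPMI + 10% FBS. Drug added at a final top concentration of 10 µg/mL (10.5 µM) with 10-fold dilutions, for 2 h or 24 h then replaced by drug-free medium, or left continuously (168 h). After 7 days, colonies stained with methylene blue; colonies of ≥50 cells counted and normalized to untreated control.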

The test system of series [8] is HCT-116. In words: Antitumor activity against human HCT116 cells xenografted in SCID mouse assessed as tumor growth rate at 0.31 mg/kg, iv dosed daily for 5 days relative to control. The series is classed as functional, organism-based. More on the design: dose 0.31 mg/kg. The method in brief: (§2)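 HCT-116 tumor cells from tissue, 10^6 implanted subcutaneously into pooled SCID mice (>17 g, weights within 5 g), 5 per group. Starting 1 day after inoculation, bolus tail-vein iv daily for 5 days. Vehicle: DMSO stock diluted 1:1 with Cremophor-propylene glycol (40:60), then ≥10-fold with saline. Minimum %T/C reported; sacrifice at day 30.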

Series [9] deals with HCT-116. In words: Antitumor activity against human HCT116 cells xenografted in SCID mouse at 0.62 mg/kg, iv daily for 5 days relative to control. On the set-up: dose 0.62 mg/kg. It counts as functional, organism-based. Put shortly:
as §2
(In general: In xenograft studies the graft and the host belong to different species.)

The nature of series [10]: Toxicity in human HCT116 cells xenografted in SCID mouse assessed as maximum tolerated dose. It counts as organism-based, HCT-116. As to conditions: in vivo, read-out: Activity.
Series [11] deals with HCT-116. In words: Cytotoxicity against human HCT116 cells assessed as clonogenic concentration required for 10% surviving fraction after 24 hrs. It counts as functional. The method in brief: as §1
The subject of series [12] is HCT-116. Description: Cytotoxicity against human HCT116 cells assessed as clonogenic concentration required for 10% surviving fraction after 7 days. It counts as functional. The method in brief:
as §1

Regarding `CC[C@H](C)[C@H](O)C(=O)NCC(=O)N(C)[C@H](C(=O)NCC(=O)N(C)[C@H](C(=O)N(C)[C@@H](Cc1ccccc1)C(=O)N[C@@H](C)C(=O)C(C)(C)C(=O)N[C@@H](C)C(=O)N[C@H](CC)[C@H](C)C(=O)O)C(C)C)[C@@H](C)CC` ({Pentanoyl(2S-OH,3S-Me)}-G[NMeI]G[NMeV][NMeF][X2]A-X3), the concentration for half-maximal inhibition (IC50) (as a rule, the concentration needed to halve the response being measured) is 94 nM in the series with NCI-H460, 230 nM in the series with MDA-MB-435 [1], more than 1000 nM in series [2] and 16 nM in the series on HCT-116 [6]. The “Ratio IC50” value in the series on HCT-116 [3] was 5; in the series with MDA-MB-435 [4], 14; in series [5], 10. In the series with A10, the result was Active.

Regarding `CC[C@H](C)[C@@H]1OC(=O)[C@@H](C)[C@@H](CC)NC(=O)[C@H](C)NC(=O)C(C)(C)C(=O)[C@H](C)NC(=O)[C@H](Cc2ccccc2)N(C)C(=O)[C@H](C(C)C)N(C)C(=O)CNC(=O)[C@H]([C@@H](C)CC)N(C)C(=O)CNC1=O` [DESMETHOXYMAJUSCULAMIDE C] (cyclo(A[X1]G[NMeI]G[NMeV][NMeF][X2])), the Activity was more than 10.5 µM in the series with HCT-116 [7], more than 10.5 µM in the series with HCT-116 [11] and 2.1 nM with HCT-116 [12]. The result in the series with HCT-116 [8], in the series with HCT-116 [9] and in the series on A10 was Active. Further, the IC50 was 63 nM in the series on NCI-H460, 220 nM in the series on MDA-MB-435 [1], more than 1000 nM in [2] and 20 nM in the series on HCT-116 [6]. For the same molecule, the MTD in series [10] turned out to be 2.5 mg/kg. Also, the “Ratio IC50” value in the series on HCT-116 [3] was 5; in the series with MDA-MB-435 [4] it was 11; in series [5], 10.
